# From ChEMBL document CHEMBL1144548, “Dioxane and oxathiane nuclei: suitable substructures for muscarinic agonists” (Bioorg Med Chem, 2007)
# Calls of active or inactive are those of the source. The rule behind the calls is not given here.
# Tests used:
# [1] = target: T1, Muscarinic acetylcholine receptor M1 (Homo sapiens) (UniProt P11229); details: Oryctolagus cuniculus; Vas deferens
# T1 sequence (whole entry): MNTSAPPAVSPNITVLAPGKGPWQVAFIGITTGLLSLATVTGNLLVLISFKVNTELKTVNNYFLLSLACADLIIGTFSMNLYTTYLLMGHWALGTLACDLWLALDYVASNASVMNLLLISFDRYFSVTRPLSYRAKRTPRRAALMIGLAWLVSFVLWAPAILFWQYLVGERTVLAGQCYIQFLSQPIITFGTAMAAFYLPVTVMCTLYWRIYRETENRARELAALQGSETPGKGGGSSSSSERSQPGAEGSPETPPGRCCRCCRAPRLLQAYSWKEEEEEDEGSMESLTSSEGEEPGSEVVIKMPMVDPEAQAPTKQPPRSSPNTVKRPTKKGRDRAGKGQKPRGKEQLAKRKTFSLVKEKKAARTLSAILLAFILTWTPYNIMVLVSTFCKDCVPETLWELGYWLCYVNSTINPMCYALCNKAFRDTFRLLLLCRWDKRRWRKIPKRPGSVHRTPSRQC
# [2] = target: T2, Muscarinic acetylcholine receptor M4 (Homo sapiens, UniProt P08173); assay: Agonist activity at human muscarinic M4 receptor expressed in CHO cells; type: functional, cell-based
# T2 sequence (P08173 whole entry): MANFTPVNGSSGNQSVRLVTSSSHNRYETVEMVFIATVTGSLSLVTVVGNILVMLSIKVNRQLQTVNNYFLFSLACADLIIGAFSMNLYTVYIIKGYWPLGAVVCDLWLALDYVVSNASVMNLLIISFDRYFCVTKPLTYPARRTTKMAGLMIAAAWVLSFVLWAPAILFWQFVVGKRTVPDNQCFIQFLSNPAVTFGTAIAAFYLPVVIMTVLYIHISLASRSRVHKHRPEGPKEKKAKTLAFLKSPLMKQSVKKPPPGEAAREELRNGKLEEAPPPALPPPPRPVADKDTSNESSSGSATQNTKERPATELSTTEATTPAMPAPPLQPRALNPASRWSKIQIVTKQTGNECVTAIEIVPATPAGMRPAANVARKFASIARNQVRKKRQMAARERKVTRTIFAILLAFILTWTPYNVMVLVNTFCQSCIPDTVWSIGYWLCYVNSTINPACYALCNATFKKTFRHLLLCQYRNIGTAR
# [3] = target: Muscarinic acetylcholine receptor M3 (Cavia porcellus) (UniProt Q8VH26); assay: Agonist activity at muscarinic M3 receptor in guinea-pig ileum; type: functional, tissue-based
# Sequence of Muscarinic acetylcholine receptor M3 (Cavia porcellus) (Q8VH26 1-587): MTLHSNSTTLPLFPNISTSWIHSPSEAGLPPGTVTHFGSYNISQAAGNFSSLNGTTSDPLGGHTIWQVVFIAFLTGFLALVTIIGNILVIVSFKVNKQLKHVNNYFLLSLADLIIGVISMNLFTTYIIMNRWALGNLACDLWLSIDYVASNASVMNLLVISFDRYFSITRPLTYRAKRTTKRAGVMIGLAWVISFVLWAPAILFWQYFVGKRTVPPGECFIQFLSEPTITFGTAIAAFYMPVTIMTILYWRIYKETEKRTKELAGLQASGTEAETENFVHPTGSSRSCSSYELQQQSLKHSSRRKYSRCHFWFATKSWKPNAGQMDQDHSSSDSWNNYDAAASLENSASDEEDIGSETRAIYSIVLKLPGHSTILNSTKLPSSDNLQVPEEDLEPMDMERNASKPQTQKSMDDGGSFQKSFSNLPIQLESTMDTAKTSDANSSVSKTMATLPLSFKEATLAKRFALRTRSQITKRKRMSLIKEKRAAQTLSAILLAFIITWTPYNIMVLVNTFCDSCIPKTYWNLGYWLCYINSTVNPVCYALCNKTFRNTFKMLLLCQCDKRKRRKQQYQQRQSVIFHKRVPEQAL
# Summary of the method: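 Isolated tissues in an organ bath were washed for 30 min, then a cumulative dose–response curve to the compound was built. Contractions were recorded isometrically by force transducer and expressed as % of the maximal control-curve response. Parallel untreated tissues checked sensitivity drift. Values are means ± SEM of four to six independent experiments.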
# [4] = target: Muscarinic acetylcholine receptor M3 (Cavia porcellus) (UniProt Q8VH26); assay: Intrinsic activity at muscarinic M3 receptor in guinea-pig ileum assessed as ratio of agonist activity to activity of […]; type: functional, tissue-based
# [5] = test system: Muscarinic acetylcholine receptor M2 (Cavia porcellus); assay: Agonist activity at muscarinic M2 receptor in guinea-pig stimulated left atria
# [6] = test system: Muscarinic acetylcholine receptor M2 (Cavia porcellus); assay: Intrinsic activity at muscarinic M2 receptor in guinea-pig stimulated left atria assessed as ratio of agonist activity to activity of arecaidine propargyl ester
# [7] = test system: Muscarinic acetylcholine receptor M4 (Cavia porcellus); assay: Intrinsic activity at muscarinic M4 receptor in guinea-pig lung strips assessed as ratio of agonist activity to activity of McN-A-343
# [8] = target: T1, Muscarinic acetylcholine receptor M1 (Homo sapiens); assay: Antagonist activity at muscarinic M1 receptor in rabbit stimulated vas deferens at 10 uM; type: functional, tissue-based; details: Oryctolagus cuniculus, target entry is the homologue from another species
# [9] = test system: Muscarinic acetylcholine receptor M4 (Cavia porcellus); assay: Agonist muscarinic M4 receptor in guinea-pig lung strips
# [10] = target: T3, Muscarinic acetylcholine receptor M2 (Homo sapiens) (UniProt P08172); assay: Antagonist activity at muscarinic M2 receptor in guinea-pig stimulated left atria at 10 uM; type: functional; details: Cavia porcellus, target entry is the homologue from another species
# T3 sequence (whole entry): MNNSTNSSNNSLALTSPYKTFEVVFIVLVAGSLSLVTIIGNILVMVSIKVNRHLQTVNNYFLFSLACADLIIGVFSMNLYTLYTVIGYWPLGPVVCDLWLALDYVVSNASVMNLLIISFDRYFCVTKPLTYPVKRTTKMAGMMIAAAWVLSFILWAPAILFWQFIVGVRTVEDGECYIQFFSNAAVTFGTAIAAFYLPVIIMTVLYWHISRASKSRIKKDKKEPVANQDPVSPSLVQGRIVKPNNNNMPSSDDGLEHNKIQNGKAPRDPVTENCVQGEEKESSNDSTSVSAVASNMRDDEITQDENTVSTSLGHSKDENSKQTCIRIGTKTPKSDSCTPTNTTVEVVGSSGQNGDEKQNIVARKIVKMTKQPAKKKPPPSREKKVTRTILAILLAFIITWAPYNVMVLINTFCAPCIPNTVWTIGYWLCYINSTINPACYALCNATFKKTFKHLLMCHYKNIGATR
# [11] = target: T4, Muscarinic acetylcholine receptor M5 (Homo sapiens) (UniProt P08912); assay: Agonist activity at human muscarinic M5 receptor expressed in CHO cells; type: functional, cell-based
# T4 sequence (whole entry): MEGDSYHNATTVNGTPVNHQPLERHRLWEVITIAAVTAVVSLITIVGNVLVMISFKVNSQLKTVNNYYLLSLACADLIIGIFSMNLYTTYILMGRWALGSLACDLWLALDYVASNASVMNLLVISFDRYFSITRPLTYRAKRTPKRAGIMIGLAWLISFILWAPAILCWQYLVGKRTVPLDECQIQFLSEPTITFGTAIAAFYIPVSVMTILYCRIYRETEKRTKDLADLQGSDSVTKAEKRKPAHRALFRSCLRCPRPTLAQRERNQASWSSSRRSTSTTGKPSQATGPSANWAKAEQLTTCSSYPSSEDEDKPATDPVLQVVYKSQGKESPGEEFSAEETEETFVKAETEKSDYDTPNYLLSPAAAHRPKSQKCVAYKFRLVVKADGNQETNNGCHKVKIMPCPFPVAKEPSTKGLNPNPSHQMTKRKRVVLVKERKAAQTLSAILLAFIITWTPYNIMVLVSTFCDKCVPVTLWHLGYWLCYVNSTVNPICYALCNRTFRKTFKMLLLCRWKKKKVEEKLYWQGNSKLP
smiles,measurement,setting,value
C[C@H]1COC[C@@H](C[N+](C)(C)C)O1,pD2,[1],6.78
same,EC50,[2],2.82 µM
same,pD2,[3],7.65
CC1OC(C[N+](C)(C)C)CS1 (racemic),pD2,[1],6.81
same,pD2,[3],7.75
C[C@H]1COC[C@H](C[N+](C)(C)C)O1,pD2,[1],5.08
same,pD2,[3],6.02
CC1COCC(C[N+](C)(C)C)O1 (racemic; form 1) [listing 1 of 2 here],pD2,[1],5.65
same,pD2,[3],7.34
C[C@H]1O[C@@H](C[N+](C)(C)C)CS1,pD2,[3],5.82
C[C@H]1OCC[C@@H](C[N+](C)(C)C)O1,Intrinsic activity,[4],1
same,pD2,[5],5.24
same,Intrinsic activity,[6],1
same,Intrinsic activity,[7],1
same,pKb,[8],> 5
same,pD2,[9],6.41
same,pD2,[3],5.73
C[C@H]1CSC[C@H](C[N+](C)(C)C)O1 (relative stereo),Intrinsic activity,[4],1
same,pKb,[8],< 5
same,pD2,[3],5.21
same,pKb,[10],< 5
C[C@H]1OC[C@@H](C[N+](C)(C)C)O1 (relative stereo),pD2,[3],7.69
CC1COCC(C[N+](C)(C)C)O1 (racemic; form 1) [listing 2 of 2 here],EC50,[2],2.51 µM
C[C@@H]1COC[C@H](C[N+](C)(C)C)O1,Activity,[11],inactive
same,pKb,[8],< 5
same,EC50,[2],25.1 µM
same,pD2,[3],6.53
C[C@@H]1O[C@H](C[N+](C)(C)C)CS1,pD2,[3],8.06
C[C@H]1CSC[C@@H](C[N+](C)(C)C)O1 (relative stereo),Intrinsic activity,[4],1
same,pD2,[5],6.26
same,Intrinsic activity,[6],1
same,pD2,[1],4.46
same,pD2,[3],6.46
C[C@H]1OC[C@H](C[N+](C)(C)C)O1 (relative stereo),pD2,[3],7.47
CC1COCC(C[N+](C)(C)C)O1 (racemic; form 2),EC50,[2],282 µM
